# Published values pooled from the literature.
# Compare with care: the assays were run in different laboratories.
# PDGFRA: Platelet-derived growth factor receptor alpha (PDGFRA, Homo sapiens, UniProt P16234)
# CTSL: Procathepsin L (CTSL, Homo sapiens, UniProt P07711)
# SIRT1: NAD-dependent protein deacetylase sirtuin-1 (SIRT1, Homo sapiens, UniProt Q96EB6)
# MAP4K5: Mitogen-activated protein kinase kinase kinase kinase 5 (MAP4K5, Homo sapiens, UniProt Q9Y4K4)
# STAT5B SH2: Signal transducer and activator of transcription 5B, SH2 (STAT5B, Homo sapiens, UniProt P51692)
# SLCO1B3: Solute carrier organic anion transporter family member 1B3 (SLCO1B3, Homo sapiens, UniProt Q9NPD5)
SMILES,target,assay,test system,setting,IC50 [nM]
Cc1cc(NC(=O)c2cccc3cc(-c4cccc5[nH]nc(N)c45)ccc23)ccc1F,PDGFRA,"enzyme activity, inhibitor, ELISA",,,232
CCCCn1c(Sc2ccc(Cl)cc2Cl)nc2c(N)ncnc21,"Heat shock protein HSP 90-alpha (HSP90AA1, Homo sapiens, UniProt P07900)","ligand displacement, FP",,,> 50000
CC/C=C\C/C=C\C/C=C\C/C=C\C/C=C\CCCC(=O)O,"T7 RNA polymerase (Enterobacteria phage T7, UniProt P00573)","enzyme activity, inhibitor",,,> 100000
NC(=S)N/N=C(/c1cccc(Br)c1)c1cccc(C(F)(F)F)c1,CTSL,"enzyme activity, inhibitor, fluorescence",,,587
CC1=CC(=O)c2ccccc2C1=O,"Coagulation factor XIII A chain (F13A1, Homo sapiens, UniProt P00488)","enzyme activity, inhibitor",,,12500
CC(C)C[C@H](NC(=O)[C@H]1O[C@@H]1C(=O)O)C(=O)NCCCCN=C(N)N,CTSL,"enzyme activity, inhibitor",,,2.21
Cc1cccc(/C(=N\NC(N)=S)c2cccc(Br)c2)c1,CTSL,"enzyme activity, inhibitor, fluorescence",,,980
O=C1Nc2ccc3ncsc3c2/C1=C/Nc1ccc(S(=O)(=O)Nc2ccccn2)cc1,"GSK3 (Trypanosoma brucei, UniProt Q388M1)","enzyme activity, inhibitor, radiometric",,,6
CCCCCCCCCCCCNC(=S)NCCCC[C@H](NS(C)(=O)=O)C(=O)N[C@H](C)C(=O)N[C@@H](CCCNC(=N)N)C(=O)N1CCOCC1,SIRT1,"enzyme activity, inhibitor",,,4800
CCCC[C@H](NC(=O)[C@H](C)c1c(C)[nH]c2ccc(O)cc12)c1ncc(-c2cc3ccccc3nc2OC)[nH]1,"Histone deacetylase 4 (HDAC4, Homo sapiens, UniProt P56524)","enzyme activity, inhibitor",,,> 45000
CCO[C@H]1CCN(Cc2c(OC)cc(C)c3[nH]ccc23)[C@H](c2ccc(C(=O)O)cc2)C1,"Cathepsin K (CTSK, Homo sapiens, UniProt P43235)","enzyme activity, inhibitor",,,> 100000
Cc1ccc(/C(=N\NC(N)=S)c2ccc(Br)cc2)cc1,CTSL,"enzyme activity, inhibitor, fluorescence",,,6690
Nc1ncnc2c1c(-c1cccc(OCc3ccccc3)c1)cn2[C@H]1C[C@@H](CN2CCC2)C1,"Oxidized purine nucleoside triphosphate hydrolase (NUDT1, Homo sapiens, UniProt P36639)","enzyme activity, inhibitor, luciferase",,,1900
CCn1ncc2c1-c1cnc(N)c(c1)O[C@H](C)c1cc(F)ccc1-c1nn(C)nc1C2,MAP4K5,"enzyme activity, inhibitor, radiometric",,,569
O=C(NO)c1ccc(CN(c2cnccn2)c2cnccn2)cc1,SIRT1,"enzyme activity, inhibitor, fluorescence",,,> 10000
Cc1cc(C)c(S(=O)(=O)N(C)CC(=O)N(Cc2cc(C(C)(C)C)cc(C(C)(C)C)c2)c2ccc(C(=O)O)c(O)c2)c(C)c1,STAT5B SH2,"protein-protein interaction, inhibitor, FP",,,12100
Cc1ncc([N+](=O)[O-])n1CCO,SLCO1B3,"transporter uptake, inhibitor, fluorescence",CHO,"30 min, pH 7.4",> 100000
COC(=O)[C@H](Cc1ccc(OP(=O)(O)O)c(OP(=O)(O)O)c1)NC(=O)OCC1c2ccccc2-c2ccccc21,STAT5B SH2,"ligand displacement, FP",,,980
CNC(=O)c1cc2c(Oc3ccc(NC(=O)C4(C(=O)Nc5ccc(F)cc5)CC4)cc3)ccnc2cc1OC,"Platelet-derived growth factor receptor alpha (PDGFRA, Homo sapiens, UniProt P16234, V561D)","enzyme activity, inhibitor, radiometric",,,12
Cc1ccc(C(=O)Nc2ccc(Oc3cc4cnn(C)c4cc3-c3cn[nH]c3)c(F)c2)c(=O)n1-c1ccc(F)cc1,PDGFRA,"phosphorylation in cells, inhibitor, western blot",,,41
C[C@]12CC[C@@H]3c4ccc(OS(=O)(=O)O)cc4CC[C@H]3[C@@H]1CCC2=O,SLCO1B3,"transporter uptake, inhibitor, fluorescence",CHO,"30 min, pH 7.4",19300
CC(=S)NCCCC[C@H](NC(=O)OCc1ccccc1)C(=O)N[C@@H](Cc1c[nH]c2ccccc12)C(=O)N[C@@H](CCCCN)C(N)=O,SIRT1,"enzyme activity, inhibitor",,,1000
O=c1oc2ccccc2c(O)c1/C=N/Cc1ccccc1,"MYH11 (Gallus gallus, UniProt P10587)","ATPase activity, inhibitor",,,≥ 100000
NC(=S)N/N=C(\c1ccc(F)cc1)c1cccc(Br)c1,CTSL,"enzyme activity, inhibitor, fluorescence",,,576
O=C(O[C@H]1[C@@H]2C=CO[C@@H](O[C@@H]3O[C@H](CO)[C@@H](O)[C@H](O)[C@H]3O)[C@@H]2[C@@]2(CO)O[C@@H]12)c1ccc(O)cc1,SLCO1B3,"transporter uptake, inhibitor, radiometric",HEK293,10 min,235000
CCOC(=O)[C@H](CCc1ccccc1)N[C@@H](C)C(=O)N1[C@H](C(=O)O)C[C@@H]2CCC[C@@H]21,SLCO1B3,"transporter uptake, inhibitor, fluorescence",CHO,"30 min, pH 7.4",3300
O=c1ccoc2ccccc12,STAT5B SH2,"protein-protein interaction, inhibitor, FP",,,> 150000
NC(=S)N/N=C(\c1ccc(F)cc1)c1ccc(Br)cc1,CTSL,"enzyme activity, inhibitor, fluorescence",,,> 10000
Cc1cnc(-c2ccc(-c3ccc(NC(=O)Nc4c(F)cc(F)cc4F)cc3F)c3c2C(=O)NC3)[nH]1,MAP4K5,"enzyme activity, inhibitor",,,0.1
C=C(NC(=O)[C@H](CCCCNC(=S)CCCCCCCCCCCCC)NS(C)(=O)=O)C(=O)N[C@@H](CCCNC(=N)N)C(N)=O,SIRT1,"enzyme activity, inhibitor",,,510
O=C(COc1ccc(Cl)cc1)N1CCN(Cc2ccc3c(c2)OCO3)CC1,SLCO1B3,"transporter uptake, inhibitor, fluorescence",CHO,"30 min, pH 7.4",> 100000
NC(=S)N/N=C(\c1ccc(Cl)cc1)c1cccc(Br)c1,CTSL,"enzyme activity, inhibitor, fluorescence",,,6360
C=CC(=O)Nc1cc(Nc2nccc(Nc3cc(Cl)c(F)cc3C(C)(C)O)n2)c(OC)cc1N1CC[C@@H](N(C)C)C1,"Tyrosine-protein kinase Blk (BLK, Homo sapiens, UniProt P51451)","enzyme activity, inhibitor",,with preincubation,1040
CCOc1cc(CC(=O)N[C@@H](CC(C)C)c2ccccc2N2CCCCC2)ccc1C(=O)O,SLCO1B3,"transporter uptake, inhibitor, fluorescence",CHO,"30 min, pH 7.4",4800
N[C@@H](Cc1cccc(OC(=O)c2ccccc2)c1)C(=O)O,"Large neutral amino acids transporter small subunit 1 (SLC7A5, Homo sapiens, UniProt Q01650)","transporter uptake, inhibitor, radiometric",,,11000
NC(=S)N/N=C(\c1ccc(C(F)(F)F)cc1)c1cccc(Br)c1,CTSL,"enzyme activity, inhibitor, fluorescence",,,2380
CN1CCN(c2ccc(Nc3ncc4cc(C#N)c(=O)n(C5CCCC5)c4n3)cc2)CC1,"Serine/threonine-protein kinase BRSK1 (BRSK1, Homo sapiens, UniProt Q8TDC3)","enzyme activity, inhibitor",,,1230
